Measurements from ChEMBL document CHEMBL4311965, “Antimicrobial activity of amphipathic α,α-disubstituted β-amino amide derivatives against ESBL - CARBA producing multi-resistant bacteria; effect of halogenation, lipophilicity and cationic character” (Eur J Med Chem, 2019).
Converted amounts (≈) assume the structure as drawn.

How the values were obtained:
[1] = tested on: Corynebacterium glutamicum; assay: Antibacterial activity against Corynebacterium glutamicum ATCC 13032 cultured in MHB medium assessed as no bacterial growth incubated at 20 degC for 24 hrs by microdilution susceptibility test; format: functional; conditions: ATCC 13032, 24 h
Summary of the method: (§1)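 Broth microdilution per CLSI M07-A9 with modifications. Inoculum about 2.5–3 x 10⁴ cells/mL in Mueller-Hinton broth, mixed 1:1 with test derivative. DMSO stocks diluted in double-distilled water, final DMSO <1%. Incubation 24 h at 37 °C (20 °C for C. glutamicum). Growth and sterility controls included; oxytetracycline reference.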

Pseudomonas aeruginosa [2] = assay: Antibacterial activity against Pseudomonas aeruginosa PA01 DSM 19880 (ATCC 15692) cultured in MHB medium assessed as no bacterial growth incubated at 37 degC for 24 hrs by microdilution susceptibility test; format: functional; conditions: PAO1 DSM 19880 (ATCC 15692); summary of the method: as §1
Erythrocyte = assay: Hemolytic activity against human RBC incubated for 1 hr; format: cell-based
Summary of the method: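 Heparinized human blood washed three times in warm PBS and set to 10% hct. Erythrocytes at 1% v/v final, with compound in PBS (DMSO <1%), shaken 1 h at 37 °C and then centrifuged. Supernatant absorbance read at 405 and 545 nm after PBS background subtraction. Haemolysis taken relative to 1% Triton X-100. Three independent replicates, EC50 averaged.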

[3] = Selectivity index, ratio of EC50 for hemolytic activity against human RBC to MIC for antibacterial activity against Staphylococcus aureus ATCC 9144; format: toxicity; conditions: human red blood cells (RBC)
Summary of the method: (§2)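 Selectivity index is the RBC haemolysis EC50 divided by the MIC against the E. coli or S. aureus reference strain.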

[4] = Selectivity index, ratio of EC50 for hemolytic activity against human RBC to MIC for antibacterial activity against Escherichia coli ATCC 25922; format: toxicity; conditions: human red blood cells (RBC); summary of the method: as §2
Staphylococcus aureus [5] = assay: Antibacterial activity against multidrug-resistant Staphylococcus aureus WIS cultured in MHB medium assessed as reduction in bacterial growth incubated for 24 hrs by microdilution susceptibility test; format: functional
Summary of the method: (§3)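 Broth microdilution per CLSI M07-A9 (modified). Working solutions made from concentrated DMSO stocks kept at r.t., diluted in double-distilled water, final DMSO <1%. Inoculum 1–1.2 x 10⁶ cells/mL in Mueller-Hinton broth, mixed 1:1 with compound. 37 °C, 24 h, four parallels. Read as OD₆₀₀. Where precipitation left residual OD, the point of major OD decrease was taken as the inhibitory concentration.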

Staphylococcus aureus [6] = assay: Antibacterial activity against multidrug-resistant Staphylococcus aureus IHT 99040 cultured in MHB medium assessed as reduction in bacterial growth incubated for 24 hrs by microdilution susceptibility test; format: functional; conditions: IHT 99040, 24 h; summary of the method: as §3
Enterococcus faecium [7] = assay: Antibacterial activity against multidrug-resistant Enterococcus faecium 50901530 cultured in BHIB medium assessed as reduction in bacterial growth incubated for 24 hrs by microdilution susceptibility test; format: functional; conditions: Enterococcus faecium, 50901530, 24 h
Summary of the method: (§4)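 Enterococci grown in Brain Heart Infusion broth, otherwise broth microdilution per CLSI M07-A9 (modified). Concentrated DMSO stocks kept at r.t. and diluted in double-distilled water, final DMSO <1%. Inoculum 1–1.2 x 10⁶ cells/mL mixed 1:1 with compound. 37 °C, 24 h, four parallels. OD₆₀₀ read-out, lowest concentration with no growth.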

Enterococcus faecium [8] = assay: Antibacterial activity against multidrug-resistant Enterococcus faecium 50758899 cultured in BHIB medium assessed as reduction in bacterial growth incubated for 24 hrs by microdilution susceptibility test; format: functional; conditions: Enterococcus faecium, 50758899, 24 h; summary of the method: as §4
Escherichia coli [9] = assay: Antibacterial activity against multidrug-resistant Escherichia coli 50579417 producing oxcillinase-48 cultured in MHB medium assessed as reduction in bacterial growth incubated for 24 hrs by microdilution susceptibility test; format: functional; conditions: Escherichia coli, 50579417, 24 h; summary of the method: as §3
Escherichia coli [10] = assay: Antibacterial activity against multidrug-resistant Escherichia coli 50639799 producing Verona integron encoded metallo beta-lactamse-29 cultured in MHB medium assessed as reduction in bacterial growth incubated for 24 hrs by microdilution susceptibility test; format: functional; conditions: Escherichia coli, 50639799, 24 h; summary of the method: as §3
Escherichia coli [11] = assay: Antibacterial activity against multidrug-resistant Escherichia coli 50739822 producing New Delhi metallo-beta-lactamase-1 cultured in MHB medium assessed as reduction in bacterial growth incubated for 24 hrs by microdilution susceptibility test; format: functional; conditions: Escherichia coli, 50739822, 24 h; summary of the method: as §3
Escherichia coli [12] = assay: Antibacterial activity against multidrug-resistant Escherichia coli 50857972 producing imipenem-type carbapenemase-26 cultured in MHB medium assessed as reduction in bacterial growth incubated for 24 hrs by microdilution susceptibility test; format: functional; conditions: Escherichia coli, 50857972, 24 h; summary of the method: as §3
Pseudomonas aeruginosa [13] = assay: Antibacterial activity against multidrug-resistant Pseudomonas aeruginosa K44-24 producing imipenem-type carbapenemase-14 cultured in MHB medium assessed as reduction in bacterial growth incubated for 24 hrs by microdilution susceptibility test; format: functional; conditions: K44-24, 24 h; summary of the method: as §3
Pseudomonas aeruginosa [14] = assay: Antibacterial activity against multidrug-resistant Pseudomonas aeruginosa 50692172 producing New Delhi metallo-beta-lactamase-1 cultured in MHB medium assessed as reduction in bacterial growth incubated for 24 hrs by microdilution susceptibility test; format: functional; conditions: Pseudomonas aeruginosa, 50692172, 24 h; summary of the method: as §3
Pseudomonas aeruginosa [15] = assay: Antibacterial activity against multidrug-resistant Pseudomonas aeruginosa 50692520 producing Verona integron encoded metallo beta-lactamse cultured in MHB medium assessed as reduction in bacterial growth incubated for 24 hrs by microdilution susceptibility test; format: functional; conditions: Pseudomonas aeruginosa, 50692520, 24 h; summary of the method: as §3
Klebsiella pneumoniae [16] = assay: Antibacterial activity against multidrug-resistant Klebsiella pneumoniae K47-25 producing carbapenemase-2 cultured in MHB medium assessed as reduction in bacterial growth incubated for 24 hrs by microdilution susceptibility test; format: functional; conditions: K47-25, 24 h; summary of the method: as §3
Klebsiella pneumoniae [17] = assay: Antibacterial activity against multidrug-resistant Klebsiella pneumoniae K66-45 producing New Delhi metallo-beta-lactamase-1 cultured in MHB medium assessed as reduction in bacterial growth incubated for 24 hrs by microdilution susceptibility test; format: functional; conditions: K66-45, 24 h; summary of the method: as §3
Klebsiella pneumoniae [18] = assay: Antibacterial activity against multidrug-resistant Klebsiella pneumoniae 50531633 producing New Delhi metallo-beta-lactamase-1 and oxcillinase-181 cultured in MHB medium assessed as reduction in bacterial growth incubated for 24 hrs by microdilution susceptibility test; format: functional; conditions: Klebsiella pneumoniae, 50531633, 24 h; summary of the method: as §3
Klebsiella pneumoniae [19] = assay: Antibacterial activity against multidrug-resistant Klebsiella pneumoniae 50667959 producing Verona integron encoded metallo beta-lactamse-1 cultured in MHB medium assessed as reduction in bacterial growth incubated for 24 hrs by microdilution susceptibility test; format: functional; conditions: Klebsiella pneumoniae, 50667959, 24 h; summary of the method: as §3
Acinetobacter baumannii [20] = assay: Antibacterial activity against multidrug-resistant Acinetobacter baumannii K44-35 producing oxcillinase-23 cultured in MHB medium assessed as reduction in bacterial growth incubated for 24 hrs by microdilution susceptibility test; format: functional; conditions: K44-35, 24 h; summary of the method: as §3
Acinetobacter baumannii [21] = assay: Antibacterial activity against multidrug-resistant Acinetobacter baumannii K47-42 producing oxcillinase-23 cultured in MHB medium assessed as reduction in bacterial growth incubated for 24 hrs by microdilution susceptibility test; format: functional; conditions: K47-42, 24 h; summary of the method: as §3
Acinetobacter baumannii [22] = assay: Antibacterial activity against multidrug-resistant Acinetobacter baumannii K55-13 producing oxcillinase-24 cultured in MHB medium assessed as reduction in bacterial growth incubated for 24 hrs by microdilution susceptibility test; format: functional; conditions: K55-13, 24 h; summary of the method: as §3

Structure (SMILES)	MIC [1] [mg/L]	MIC (Pseudomonas aeruginosa [2]) [mg/L]	EC50 (Erythrocyte) [mg/L]	selectivity ratio [3]	selectivity ratio [4]	MIC (Staphylococcus aureus [5]) [mg/L]	MIC (Staphylococcus aureus [6]) [mg/L]	MIC (Enterococcus faecium [7]) [mg/L]	MIC (Enterococcus faecium [8]) [mg/L]	MIC (Escherichia coli [9]) [mg/L]	MIC (Escherichia coli [10]) [mg/L]	MIC (Escherichia coli [11]) [mg/L]	MIC (Escherichia coli [12]) [mg/L]	MIC (Pseudomonas aeruginosa [13]) [mg/L]	MIC (Pseudomonas aeruginosa [14]) [mg/L]	MIC (Pseudomonas aeruginosa [15]) [mg/L]	MIC (Klebsiella pneumoniae [16]) [mg/L]	MIC (Klebsiella pneumoniae [17]) [mg/L]	MIC (Klebsiella pneumoniae [18]) [mg/L]	MIC (Klebsiella pneumoniae [19]) [mg/L]	also measured
NCCNCC(CN)(Cc1cc(C(F)(F)F)cc(C(F)(F)F)c1)Cc1cc(C(F)(F)F)cc(C(F)(F)F)c1	1 (≈ 1.76 µM)	4 (≈ 7.02 µM)	23 (≈ 40.4 µM)	6	6	8 (≈ 14 µM)	8 (≈ 14 µM)	8 (≈ 14 µM)	8 (≈ 14 µM)	8 (≈ 14 µM)	8 (≈ 14 µM)	8 (≈ 14 µM)	8 (≈ 14 µM)	32 (≈ 56.2 µM)	16 (≈ 28.1 µM)	32 (≈ 56.2 µM)	16 (≈ 28.1 µM)	8 (≈ 14 µM)	8 (≈ 14 µM)	8 (≈ 14 µM)	MIC (Acinetobacter baumannii [20]): 8 mg/L (≈ 14 µM); MIC (Acinetobacter baumannii [21]): 8 mg/L (≈ 14 µM); MIC (Acinetobacter baumannii [22]): 8 mg/L (≈ 14 µM)
N=C(N)NCCNC(=O)C(CNC(=N)N)(Cc1cc(Br)cc(Br)c1)Cc1cc(Br)cc(Br)c1	0.25 (≈ 0.352 µM)	4 (≈ 5.63 µM)	206 (≈ 290 µM)	206	26	2 (≈ 2.81 µM)	2 (≈ 2.81 µM)	4 (≈ 5.63 µM)	4 (≈ 5.63 µM)	8 (≈ 11.3 µM)	8 (≈ 11.3 µM)	8 (≈ 11.3 µM)	8 (≈ 11.3 µM)	16 (≈ 22.5 µM)	8 (≈ 11.3 µM)	4 (≈ 5.63 µM)	32 (≈ 45 µM)	16 (≈ 22.5 µM)	16 (≈ 22.5 µM)	16 (≈ 22.5 µM)	MIC (Acinetobacter baumannii [20]): 16 mg/L (≈ 22.5 µM); MIC (Acinetobacter baumannii [21]): 16 mg/L (≈ 22.5 µM); MIC (Acinetobacter baumannii [22]): 16 mg/L (≈ 22.5 µM)
NCCNC(=O)C(CN)(Cc1ccc(C(F)(F)F)cc1)Cc1ccc(C(F)(F)F)cc1	4 (≈ 8.94 µM)	32 (≈ 71.5 µM)	289 (≈ 646 µM)	36	18	> 32	> 32	16 (≈ 35.8 µM)	32 (≈ 71.5 µM)	> 32	> 32	32 (≈ 71.5 µM)	32 (≈ 71.5 µM)	> 32	> 32	> 32	> 32	> 32	32 (≈ 71.5 µM)	32 (≈ 71.5 µM)	MIC (Acinetobacter baumannii [20]): > 32 mg/L; MIC (Acinetobacter baumannii [21]): > 32 mg/L; MIC (Acinetobacter baumannii [22]): > 32 mg/L
